# Activity calls are given as the source filed them.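 Rule for the calls, unless noted: active = duplicate-averaged activation above buffer control mean plus 5 SD of those controls; inactive = the rest.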
# System: not listed separately
# Test: nonspecific flux increase, KCNQ1-free cells – parental CHO cells, counter-screen for KCNQ1 potentiator project (AID 493006);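 for activation: fluorescence ratio of max minus min over baseline after K+ and Tl+ depolarization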
# Settings: parental CHO-K1 cells, FluxOR thallium flux, at 10 µM; stronger effect = higher value
# Outline: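 Material: untransfected host CHO-K1 cells with FluxOR thallium dye. Timing: overnight 37 °C plating, 90 min RT dye, 20 min compound. Detection: kinetic FluxOR fluorescence, 10 s baseline, 110 s after stimulus. Read-out basis: max-minus-min fluorescence over baseline, percent of buffer-to-R-L3 span. Replicates: duplicate wells per compound, percent values averaged.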
Structure (SMILES),outcome,activation
O=C(O)c1ccc2c(c1)C(=O)N(Cc1ccccc1)C2=O,inactive,–
Cc1cc(NC(=O)CSc2cn(CCNC(=O)c3ccc(F)cc3)c3ccccc23)no1,inactive,–
COc1cccc(N=Nc2ccc(O)c3ncccc23)c1,–,166% (active)
CC(C)(C)C1C/C(=C/c2ccccn2)C(=O)/C(=C/c2ccccn2)C1 (stereo not given),inactive,–
COc1ccccc1C(=O)NNC(=O)C(=O)NCc1ccccc1,–,188% (active)
CC(Oc1ccc(Br)cc1)c1nc2c3ccccc3nc(=S)n2[nH]1 (stereo not given),–,227% (active)
O=C(Nc1cccc2cccnc12)c1ccc(Br)o1,inactive,–
CCCCN(CCCC)C(=S)NC(=O)C(C)(C)C,inactive,–
O=C(Nn1c(Cc2cccs2)nc2ccccc2c1=O)c1cccs1,inactive,–
N=C1S/C(=C\c2ccco2)C(=O)N1c1nccs1,–,138% (active)
CC(=O)N(C)c1ccc(NC(=O)Cc2cccc3ccccc23)cc1,inactive,–
C/C(=N\NC(=O)c1cccc(F)c1)c1ccc(Br)s1,inactive,–
O=C(CCC(=O)N1CCOc2ccc(Cl)cc21)NCCN1CCOCC1,inactive,–
COC(=O)c1c(NS(=O)(=O)c2ccc3ccccc3c2)sc2c1CCCC2,–,216% (active)
CCn1c(CSc2nc3ccccc3n2C)nc2ccccc21,inactive,–
CCOC(=O)c1ccc(NC(=S)N2CCSC2c2ccc(Br)cc2)cc1 (stereo not given),inactive,–
Cc1ccc(CN2CCN(/N=C/C(Br)=C\c3ccccc3)CC2)cc1,inactive,–
Cc1ccc(-c2cc(C(=O)NCc3ccccn3)c3ccccc3n2)cc1C,inactive,–
Cc1[nH]c(=S)sc1Cc1ccc(F)cc1,–,286% (active)
CCCCn1c(=S)[nH]c2ccccc2c1=O,–,160% (active)

Structure (SMILES),outcome,activation
O=C(NC(=S)Nc1ccc2c(c1)OCCO2)c1ccco1,–,206% (active)
Fc1ccc(NC(=S)N/N=C/c2ccc(F)c(F)c2)c(F)c1,inactive,–
N#CC(c1ccc(Cl)cc1)c1ccc2c(C(F)(F)F)cc(C(F)(F)F)nc2n1 (stereo not given),–,296% (active)
COc1cc(/C=N/Nc2snc(SC)c2C#N)ccc1O,inactive,–
COc1ccc(NC(=O)CC2C(=O)N(c3ccc(Cl)cc3)C(=S)N2NC(=O)c2cccc(F)c2)cc1 (stereo not given),inactive,–
Cc1cc(S(=O)(=O)N2CCOCC2)ccc1OCC(=O)Nc1ccc(Br)cc1F,inactive,–
Cn1nccc1C(=O)NC(=S)Nc1cc(Cl)cc(Cl)c1,–,141% (active)
CC1CN(c2nc(-c3ccc(Br)cc3)nnc2-c2ccccc2)CC(C)N1 (stereo not given),inactive,–
CCOC(=O)c1sc(NC(=O)c2ccncc2)nc1C,–,161% (active)
CCOC(=O)c1c(NC(=S)NCCc2ccccc2)sc2c1CC(C(C)C)OC2 (stereo not given),inactive,–
Cc1ccccc1NC(=O)C(=O)NNC(=O)COc1ccc2ccccc2c1,–,232% (active)
CN(CC(=O)Nc1c(Cl)cccc1Cl)C(=O)c1n[nH]c2ccccc12,inactive,–
CC(Oc1ccc(Cl)cc1Cl)C(=O)NC(=S)N1CCc2ccccc21 (stereo not given),–,151% (active)
O=C(NC1CCCC1)C(c1cccnc1)N(C(=O)c1csnn1)C1CC1 (stereo not given),inactive,–
O=C(C1CCCCC1)N(CCN1CCCC1)c1nc2ccccc2s1,inactive,–
CC(C)Cn1c(=O)c(C(=O)N/N=C/c2cccc(F)c2)c(O)c2ccccc21,inactive,–
Cc1ccc(-c2nc3ccc(Cl)cc3c(=O)n2O)cc1,–,558% (active)
CCOC(=O)C(=Cc1cc(=O)c(OC)co1)C(=O)OCC,inactive,–
COc1ccc(NC(=O)CN(C)C(=O)c2ccc(N3CCOCC3)c([N+](=O)[O-])c2)cc1,–,151% (active)
O=C(NC(=S)Nc1ccccc1)c1cc(-c2ccccc2)nc2ccccc12,–,158% (active)

# Target: Potassium voltage-gated channel subfamily KQT member 1 (Homo sapiens) (UniProt P51787)
# Test: enhancement of KCNQ1 channel thallium flux – FluxOR thallium flux, CHO cells, duplicates, confirmation (AID 493007;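 active = potentiation averaged over duplicate wells exceeding buffer-only control mean by more than 3 SD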;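 for outcome: cells depolarized by a potassium plus thallium sulfate stimulus after compound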)
# Settings: KCNQ1 cell line, FluxOR thallium flux fluorescence, at 10 µM; stronger effect = higher value, % of reference activator effect, buffer zero
# Outline: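 Test system – KCNQ1-expressing CHO cell line · Incubation – FluxOR dye loading 90 min, compound exposure 20 min, room temperature · Detection – FluxOR Tl+ flux fluorescence, 10 s baseline plus 110 s recording · Controls – buffer-only wells as 0% and R-L3 activator as 100%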
# Sequence of Potassium voltage-gated channel subfamily KQT member 1 (Homo sapiens) (P51787 whole entry, looked up): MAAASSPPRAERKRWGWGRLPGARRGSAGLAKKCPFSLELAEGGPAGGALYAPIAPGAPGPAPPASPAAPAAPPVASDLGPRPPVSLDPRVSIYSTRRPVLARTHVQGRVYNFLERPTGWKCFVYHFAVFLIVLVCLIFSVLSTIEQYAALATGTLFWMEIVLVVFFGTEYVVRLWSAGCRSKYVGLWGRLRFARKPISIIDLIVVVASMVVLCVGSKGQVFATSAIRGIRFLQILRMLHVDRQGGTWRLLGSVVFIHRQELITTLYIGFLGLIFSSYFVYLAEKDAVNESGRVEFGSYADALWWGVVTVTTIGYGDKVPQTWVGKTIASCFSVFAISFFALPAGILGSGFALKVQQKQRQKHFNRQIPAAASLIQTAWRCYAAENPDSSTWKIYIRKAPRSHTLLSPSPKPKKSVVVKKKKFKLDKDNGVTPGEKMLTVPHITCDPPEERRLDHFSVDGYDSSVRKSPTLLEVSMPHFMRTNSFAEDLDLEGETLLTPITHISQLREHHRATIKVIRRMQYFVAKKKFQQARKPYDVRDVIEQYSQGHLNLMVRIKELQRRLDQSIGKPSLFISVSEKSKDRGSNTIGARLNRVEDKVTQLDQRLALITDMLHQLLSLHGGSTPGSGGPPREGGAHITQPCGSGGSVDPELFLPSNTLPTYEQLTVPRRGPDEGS
Structure (SMILES),outcome,potentiation
O=C(O)c1ccc2c(c1)C(=O)N(Cc1ccccc1)C2=O,inactive,–
Cc1cc(NC(=O)CSc2cn(CCNC(=O)c3ccc(F)cc3)c3ccccc23)no1,inactive,–
COc1cccc(N=Nc2ccc(O)c3ncccc23)c1,–,44% (active)
CC(C)(C)C1C/C(=C/c2ccccn2)C(=O)/C(=C/c2ccccn2)C1 (stereo not given),inactive,–
COc1ccccc1C(=O)NNC(=O)C(=O)NCc1ccccc1,–,59.5% (active)
CC(Oc1ccc(Br)cc1)c1nc2c3ccccc3nc(=S)n2[nH]1 (stereo not given),–,45.5% (active)
O=C(Nc1cccc2cccnc12)c1ccc(Br)o1,inactive,–
CCCCN(CCCC)C(=S)NC(=O)C(C)(C)C,inactive,–
O=C(Nn1c(Cc2cccs2)nc2ccccc2c1=O)c1cccs1,inactive,–
N=C1S/C(=C\c2ccco2)C(=O)N1c1nccs1,inactive,–
CC(=O)N(C)c1ccc(NC(=O)Cc2cccc3ccccc23)cc1,inactive,–
C/C(=N\NC(=O)c1cccc(F)c1)c1ccc(Br)s1,inactive,–
O=C(CCC(=O)N1CCOc2ccc(Cl)cc21)NCCN1CCOCC1,inactive,–
COC(=O)c1c(NS(=O)(=O)c2ccc3ccccc3c2)sc2c1CCCC2,–,60.5% (active)
CCn1c(CSc2nc3ccccc3n2C)nc2ccccc21,inactive,–
CCOC(=O)c1ccc(NC(=S)N2CCSC2c2ccc(Br)cc2)cc1 (stereo not given),inactive,–
Cc1ccc(CN2CCN(/N=C/C(Br)=C\c3ccccc3)CC2)cc1,inactive,–
Cc1ccc(-c2cc(C(=O)NCc3ccccn3)c3ccccc3n2)cc1C,inactive,–
Cc1[nH]c(=S)sc1Cc1ccc(F)cc1,–,101% (active)
CCCCn1c(=S)[nH]c2ccccc2c1=O,–,50.5% (active)

Structure (SMILES),outcome,potentiation
O=C(NC(=S)Nc1ccc2c(c1)OCCO2)c1ccco1,–,108% (active)
Fc1ccc(NC(=S)N/N=C/c2ccc(F)c(F)c2)c(F)c1,inactive,–
N#CC(c1ccc(Cl)cc1)c1ccc2c(C(F)(F)F)cc(C(F)(F)F)nc2n1 (stereo not given),–,145% (active)
COc1cc(/C=N/Nc2snc(SC)c2C#N)ccc1O,inactive,–
COc1ccc(NC(=O)CC2C(=O)N(c3ccc(Cl)cc3)C(=S)N2NC(=O)c2cccc(F)c2)cc1 (stereo not given),inactive,–
Cc1cc(S(=O)(=O)N2CCOCC2)ccc1OCC(=O)Nc1ccc(Br)cc1F,inactive,–
Cn1nccc1C(=O)NC(=S)Nc1cc(Cl)cc(Cl)c1,–,20.5% (active)
CC1CN(c2nc(-c3ccc(Br)cc3)nnc2-c2ccccc2)CC(C)N1 (stereo not given),inactive,–
CCOC(=O)c1sc(NC(=O)c2ccncc2)nc1C,–,54% (active)
CCOC(=O)c1c(NC(=S)NCCc2ccccc2)sc2c1CC(C(C)C)OC2 (stereo not given),–,32% (active)
Cc1ccccc1NC(=O)C(=O)NNC(=O)COc1ccc2ccccc2c1,–,93.5% (active)
CN(CC(=O)Nc1c(Cl)cccc1Cl)C(=O)c1n[nH]c2ccccc12,inactive,–
CC(Oc1ccc(Cl)cc1Cl)C(=O)NC(=S)N1CCc2ccccc21 (stereo not given),–,120% (active)
O=C(NC1CCCC1)C(c1cccnc1)N(C(=O)c1csnn1)C1CC1 (stereo not given),inactive,–
O=C(C1CCCCC1)N(CCN1CCCC1)c1nc2ccccc2s1,inactive,–
CC(C)Cn1c(=O)c(C(=O)N/N=C/c2cccc(F)c2)c(O)c2ccccc21,inactive,–
Cc1ccc(-c2nc3ccc(Cl)cc3c(=O)n2O)cc1,–,221% (active)
CCOC(=O)C(=Cc1cc(=O)c(OC)co1)C(=O)OCC,inactive,–
COc1ccc(NC(=O)CN(C)C(=O)c2ccc(N3CCOCC3)c([N+](=O)[O-])c2)cc1,–,22% (active)
O=C(NC(=S)Nc1ccccc1)c1cc(-c2ccccc2)nc2ccccc12,–,75% (active)
